Values belong to the compound of their own block, whether it stands above or below them. Active and inactive are the calls of the source. The calls are words filed in the database; no cut-off is given here.
Assays:
[1] = target: T1, Inhibitor of nuclear factor kappa-B kinase subunit beta (Homo sapiens) (UniProt O14920); assay: Inhibition of IKKbeta (unknown origin) at 10 uM using IkappaBalpha-derived 5FAMGRHDSGLDSMK-NH2 as substrate preincubated for 10 mins followed by substrate addition measured after 2 hrs by IMAP based TR-FRET assay relative to control
T1 sequence (whole entry): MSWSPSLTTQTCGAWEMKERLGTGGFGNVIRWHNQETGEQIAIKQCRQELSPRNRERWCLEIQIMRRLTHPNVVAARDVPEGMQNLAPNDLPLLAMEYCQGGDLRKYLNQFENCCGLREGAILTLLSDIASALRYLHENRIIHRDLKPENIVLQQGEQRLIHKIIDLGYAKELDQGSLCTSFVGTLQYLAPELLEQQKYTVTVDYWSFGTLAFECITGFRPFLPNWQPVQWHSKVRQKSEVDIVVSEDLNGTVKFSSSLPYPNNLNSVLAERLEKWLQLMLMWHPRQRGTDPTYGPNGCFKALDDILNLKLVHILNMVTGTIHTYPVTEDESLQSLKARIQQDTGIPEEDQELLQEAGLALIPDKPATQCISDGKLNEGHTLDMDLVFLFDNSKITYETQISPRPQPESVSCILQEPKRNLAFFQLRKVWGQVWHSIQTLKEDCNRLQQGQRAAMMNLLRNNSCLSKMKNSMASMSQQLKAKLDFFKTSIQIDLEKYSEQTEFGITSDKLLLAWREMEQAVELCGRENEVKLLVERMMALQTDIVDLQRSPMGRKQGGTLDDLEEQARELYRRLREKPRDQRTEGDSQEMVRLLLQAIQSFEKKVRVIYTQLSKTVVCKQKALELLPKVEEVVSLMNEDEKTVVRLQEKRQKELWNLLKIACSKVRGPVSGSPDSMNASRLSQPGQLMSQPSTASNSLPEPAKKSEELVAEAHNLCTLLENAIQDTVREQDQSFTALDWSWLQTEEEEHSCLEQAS
Summary of the method: (§1)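 Recombinant IKK2 at 0.5 µg/mL in 10 mM Tris-HCl pH 7.2, 10 mM MgCl2, 0.05% NaN3, 1 mM DTT, 0.01% Tween-20. Compound preincubated with enzyme for 10 min, then 1 μM 5-FAM IκBα peptide and 3 μM ATP added; reaction at room temperature for 2 h. IMAP binding reagent (1:600) plus terbium donor (1:400) added 15 h before the TR-FRET read. Percent inhibition measured at 10 µM.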

[2] = target: T2, Inhibitor of nuclear factor kappa-B kinase subunit beta (Homo sapiens, UniProt O14920); assay: Inhibition of human IKKbeta using IKKtide as substrate after 20 mins by [gamma-33P]-ATP based radiometric assay
T2 sequence (O14920 whole entry): T1 sequence (whole entry)

[3] = target: Voltage-gated inwardly rectifying potassium channel KCNH2 (Homo sapiens, UniProt Q12809); assay: Inhibition of human ERG expressed in CHOK1 cells assessed as reduction in tail current at -80 holding potential after 100 to 200 secs by whole cell automated patch-clamp electrophysiology assay; type: ADME, cell-based
Chain of Voltage-gated inwardly rectifying potassium channel KCNH2 (Q12809 whole entry, the tested form may be a part): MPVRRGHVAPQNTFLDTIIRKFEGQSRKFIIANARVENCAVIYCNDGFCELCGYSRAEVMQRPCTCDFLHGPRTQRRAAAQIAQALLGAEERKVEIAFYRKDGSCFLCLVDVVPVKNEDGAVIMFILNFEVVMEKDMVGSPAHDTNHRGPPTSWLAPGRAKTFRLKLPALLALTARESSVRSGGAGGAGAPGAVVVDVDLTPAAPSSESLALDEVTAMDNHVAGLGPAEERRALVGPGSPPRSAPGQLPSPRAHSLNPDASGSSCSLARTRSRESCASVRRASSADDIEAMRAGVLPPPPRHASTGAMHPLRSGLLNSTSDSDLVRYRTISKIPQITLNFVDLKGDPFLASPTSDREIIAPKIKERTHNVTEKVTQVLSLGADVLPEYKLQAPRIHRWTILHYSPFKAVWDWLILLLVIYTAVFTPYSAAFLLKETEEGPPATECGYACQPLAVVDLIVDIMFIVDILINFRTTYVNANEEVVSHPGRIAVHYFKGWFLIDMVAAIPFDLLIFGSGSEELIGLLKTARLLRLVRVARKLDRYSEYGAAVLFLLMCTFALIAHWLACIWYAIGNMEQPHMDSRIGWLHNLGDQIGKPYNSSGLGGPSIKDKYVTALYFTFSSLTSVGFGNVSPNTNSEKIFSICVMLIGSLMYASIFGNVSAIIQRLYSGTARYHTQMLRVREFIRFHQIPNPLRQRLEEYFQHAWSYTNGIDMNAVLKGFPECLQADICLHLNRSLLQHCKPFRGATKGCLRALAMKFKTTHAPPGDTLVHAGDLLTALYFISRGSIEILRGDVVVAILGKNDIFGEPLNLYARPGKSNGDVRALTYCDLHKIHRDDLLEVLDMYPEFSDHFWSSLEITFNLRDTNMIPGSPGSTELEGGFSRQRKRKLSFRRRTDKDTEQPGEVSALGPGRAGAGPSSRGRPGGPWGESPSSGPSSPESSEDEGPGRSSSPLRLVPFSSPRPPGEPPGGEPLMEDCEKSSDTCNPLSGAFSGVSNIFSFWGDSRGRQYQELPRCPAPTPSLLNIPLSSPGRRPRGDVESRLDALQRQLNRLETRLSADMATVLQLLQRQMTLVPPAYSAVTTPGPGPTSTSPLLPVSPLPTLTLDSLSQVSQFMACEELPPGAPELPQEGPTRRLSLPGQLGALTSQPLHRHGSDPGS
Summary of the method: (§2)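 CHO-K1 Tet-On hERG cells, with expression induced by doxycycline 5 μg/ml, recorded 20–32 h after induction. Whole-cell automated patch clamp used intracellular solution of 50 KCl, 60 KF, 10 NaCl, 2 MgCl2, 20 EGTA, 10 HEPES pH 7.2 (mM) and extracellular solution of 140 NaCl, 4 KCl, 2 CaCl2, 1 MgCl2, 5 glucose, 10 HEPES pH 7.4. Compound perfused for 100–200 s until tail-current block reached equilibrium. Percent inhibition taken at 100 μM.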

[4] = target: T2, Inhibitor of nuclear factor kappa-B kinase subunit beta; assay: Inhibition of IKKbeta (unknown origin) using IkappaBalpha-derived 5FAMGRHDSGLDSMK-NH2 as substrate preincubated for 10 mins followed by substrate addition measured after 2 hrs by IMAP based TR-FRET assay; summary of the method: as §1
[5] = tested on: hERG (KCNH2) versus IKKbeta; assay: Safety index, ratio of compound IC50 for human ERG expressed in CHOK1 cells to IC50 for IKKbeta (unknown origin); type: toxicity, cell-based; settings: CHO-K1 cells expressing human ERG, read-out: Ratio IC50
Summary of the method: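 Safety index calculated as hERG IC50 divided by IKK-β IC50.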

hERG (KCNH2) = hERG (KCNH2) (Homo sapiens, UniProt Q12809); assay: Inhibition of human ERG expressed in CHOK1 cells assessed as reduction in tail current at 100 uM and -80 holding potential after 100 to 200 secs by whole cell automated patch-clamp electrophysiology assay relative to control; type: ADME, cell-based; settings: CHO-K1 cells expressing human ERG; summary of the method: as §2
Chain of hERG (KCNH2) (Q12809 whole entry): as the sequence (Q12809 whole entry, the tested form may be a part) above

[6] = Cytotoxicity against LPS-treated mouse RAW264.7 cells assessed as decrease in cell viability after 24 hrs by MTT assay; type: cell-based; settings: LPS-treated RAW264.7 cells
Summary of the method: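 RAW 264.7 cells seeded at 1×10^5 cells/mL, grown overnight, then exposed to samples for 24 h, with or without 1 μg/ml LPS. MTT added from a 5 mg/mL PBS stock for 4 h at 37 °C. Formazan dissolved in DMSO and absorbance read at 540 nm. IC80 is the concentration lowering viability to 80% in the presence of LPS.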

RAW264.7 [7] = assay: Antiinflammatory activity against mouse RAW264.7 cells assessed as inhibition of LPS-induced PGE2 production incubated for 1 hr followed by LPS addition measured after 24 hrs by ELISA; type: functional, cell-based
Summary of the method: (§3)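 RAW 264.7 macrophages (DMEM, 10% FBS, penicillin/streptomycin, 37 °C, 5% CO2) plated at 2×10^5 cells/mL and left overnight. Compounds at 1.5, 3 and 6 μM, or NS-398 as positive control, given for 1 h, then LPS (10 ng/mL) for 24 h. PGE2 and TNF-α in diluted culture medium quantified by ELISA. IC50 is the concentration halving the produced mediator.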

RAW264.7 [8] = assay: Antiinflammatory activity against mouse RAW264.7 cells assessed as inhibition of LPS-induced TNFalpha production incubated for 1 hr followed by LPS addition measured after 24 hrs by ELISA; type: functional, cell-based; summary of the method: as §3
[9] = target: T2, Inhibitor of nuclear factor kappa-B kinase subunit beta; assay: Irreversible inhibition of IKKbeta (unknown origin) using IkappaBalpha-derived 5FAMGRHDSGLDSMK-NH2 as substrate measured immediately
Summary of the method: (§4)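 Same IKK2 IMAP TR-FRET system (0.5 µg/mL enzyme, 1 μM peptide, 3 μM ATP, room temperature). Ten concentrations, 0.001–30 μM, with reactions run for 0, 20, 40 or 60 min instead of 2 h. Dose–response curves fitted at each time point. Kobs obtained from ln(% activity remaining) against time, then regressed nonlinearly against concentration.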

[10] = target: T2, Inhibitor of nuclear factor kappa-B kinase subunit beta; assay: Irreversible inhibition of IKKbeta (unknown origin) using IkappaBalpha-derived 5FAMGRHDSGLDSMK-NH2 as substrate measured after 60 mins; summary of the method: as §4
[11] = target: T1, Inhibitor of nuclear factor kappa-B kinase subunit beta (Homo sapiens); assay: Irreversible inhibition of IKKbeta (unknown origin) at 0.001 to 30 uM using IkappaBalpha-derived 5FAMGRHDSGLDSMK-NH2 as substrate measured up to 60 mins; summary of the method: as §4
[12] = target: T2, Inhibitor of nuclear factor kappa-B kinase subunit beta; assay: Irreversible inhibition of IKKbeta (unknown origin) using IkappaBalpha-derived 5FAMGRHDSGLDSMK-NH2 as substrate measured after 40 mins; summary of the method: as §4
[13] = target: T2, Inhibitor of nuclear factor kappa-B kinase subunit beta; assay: Irreversible inhibition of IKKbeta (unknown origin) using IkappaBalpha-derived 5FAMGRHDSGLDSMK-NH2 as substrate measured after 20 mins; summary of the method: as §4

Compound: COCCN1CCN(CCCCOc2ccc(N3C(=O)S/C(=C\c4ccc(Oc5ccc(Br)cc5)cc4)C3=O)cc2)CC1
inhibition [1]: 0%

Compound: CS(=O)(=O)N1CCN(CCCCOc2ccc(N3C(=O)S/C(=C\c4ccc(Oc5ccc(F)cc5)cc4)C3=O)cc2)CC1
inhibition [1]: 2.7%

Compound: Nc1nc(N)nc(-c2ccc(Oc3ccccc3N)cc2)n1
IC50 [2]: 7800 nM

Compound: COCCN1CCN(CCCCOc2ccc(N3C(=O)S/C(=C\c4ccc(Oc5ccc(F)cc5)cc4)C3=O)cc2)CC1
inhibition [1]: 1.6%

Compound: O=C1S/C(=C\c2ccc(N3CCOCC3)c(Cl)c2)C(=O)N1c1ccc(OCCCCCN2CCN(CC3CC3)CC2)cc1
inhibition [1]: 92.1%
IC80 at 24 h [6]: < 1500 nM
IC50 [4]: 900 nM
Activity (RAW264.7 [7]): Dose-dependent effect
IC50 (RAW264.7 [7]): > 6000 nM

Compound: O=C(C1CC1)N1CCN(CCCCOc2ccc(N3C(=O)S/C(=C\c4ccc(Oc5ccc(Br)cc5)cc4)C3=O)cc2)CC1
inhibition [1]: 52.4%
IC50 [4]: 8600 nM
inhibition at 100 µM (hERG (KCNH2)): 17.1%

Compound: CS(=O)(=O)N1CCN(CCCCOc2ccc(N3C(=O)S/C(=C\c4ccc(Oc5ccc(Br)cc5)cc4)C3=O)cc2)CC1
inhibition [1]: 3.3%

Compound: COCCCN1CCN(CCCCOc2ccc(N3C(=O)S/C(=C\c4ccc(Oc5ccc(Br)cc5)cc4)C3=O)cc2)CC1
inhibition [1]: 0%

Compound: COCCN1CCN(CCCCOc2ccc(N3C(=O)S/C(=C\c4ccc(Oc5ccc(Cl)cc5)cc4)C3=O)cc2)CC1
inhibition [1]: 1.7%

Compound: COCCCN1CCN(CCCCOc2ccc(N3C(=O)S/C(=C\c4ccc(Oc5ccc(Cl)cc5)cc4)C3=O)cc2)CC1
inhibition [1]: 1.6%

Compound: O=C(C1CC1)N1CCN(CCCCOc2ccc(N3C(=O)S/C(=C\c4ccc(Oc5ccc(F)cc5)cc4)C3=O)cc2)CC1
inhibition [1]: 21.2%

Compound: O=C1N/C(=N\c2ccc(O)cc2)S/C1=C\c1cc2ccccc2[nH]1
IC50 [2]: 97400 nM

Compound: CS(=O)(=O)N1CCN(CCCCOc2ccc(N3C(=O)S/C(=C\c4ccc(Oc5ccc(Cl)cc5)cc4)C3=O)cc2)CC1
inhibition [1]: 0.8%

Compound: O=C1S/C(=C\c2ccc(N3CCOCC3)c(Cl)c2)C(=O)N1c1ccc(OCCCN2CCN(CC3CC3)CC2)cc1
inhibition [1]: 90.7%
IC50 [9]: 372 nM
IC80 at 24 h [6]: 2670 nM
IC50 [10]: 252 nM
IC50 [4]: 700 nM
IC50 (RAW264.7 [8]): > 6000 nM
inhibition [11]: Active
IC50 [12]: 251 nM
IC50 [13]: 288 nM

Compound: COCCCN1CCN(CCCCOc2ccc(N3C(=O)S/C(=C\c4ccc(Oc5ccc(F)cc5)cc4)C3=O)cc2)CC1
inhibition [1]: 0.7%

Further lines, with some results ahead:

inhibition [1]: 85.7%
IC50 [4]: 1700 nM
Compound: O=C1S/C(=C\c2ccc(Oc3ccc(F)cc3)cc2)C(=O)N1c1ccc(OCCCCN2CCN(CC3CC3)CC2)cc1
IC50 [3]: 3400 nM
selectivity ratio [5]: 2
inhibition at 100 µM (hERG (KCNH2)): 99.5%

inhibition [1]: 9.4%
Compound: COCCCN1CCN(CCCCOc2ccc(N3C(=O)S/C(=C\c4ccc(Oc5ccc([N+](=O)[O-])cc5)cc4)C3=O)cc2)CC1

inhibition [1]: 88.8%
IC50 [4]: 1400 nM
Compound: O=C1S/C(=C\c2ccc(Oc3ccc(F)cc3)cc2)C(=O)N1c1ccc(OCCCN2CCN(CC3CC3)CC2)cc1

inhibition [1]: 9.3%
Compound: COCCN1CCN(CCCCOc2ccc(N3C(=O)S/C(=C\c4ccc(Oc5ccc([N+](=O)[O-])cc5)cc4)C3=O)cc2)CC1

inhibition [1]: 37.5%
Compound: O=C1S/C(=C\c2ccc(Oc3ccc(Cl)cc3)cc2)C(=O)N1c1ccc(OCCCCN2CCN(CC3CC3)CC2)cc1

inhibition [1]: 60.8%
IC50 [4]: 7900 nM
Compound: O=C1S/C(=C\c2ccc(Oc3ccc(Br)cc3)cc2)C(=O)N1c1ccc(OCCCCN2CCN(CC3CC3)CC2)cc1
IC50 [3]: 27500 nM
selectivity ratio [5]: 3.5
inhibition at 100 µM (hERG (KCNH2)): 66.5%

inhibition [1]: 85.6%
IC50 [4]: 1500 nM
IC50 (RAW264.7 [7]): > 6000 nM
IC50 (RAW264.7 [8]): 3410 nM
Compound: O=C1S/C(=C\c2ccc(Oc3ccc([N+](=O)[O-])cc3)cc2)C(=O)N1c1ccc(OCCCCN2CCN(CC3CC3)CC2)cc1
IC80 at 24 h [6]: > 6000 nM
IC50 [3]: 55300 nM
Activity (RAW264.7 [7]): Dose-dependent effect
selectivity ratio [5]: 36.9
inhibition at 100 µM (hERG (KCNH2)): 61.2%

inhibition [1]: 0%
Compound: CS(=O)(=O)N1CCN(CCCCOc2ccc(N3C(=O)S/C(=C\c4ccc(Oc5ccc([N+](=O)[O-])cc5)cc4)C3=O)cc2)CC1

inhibition [1]: 17%
Compound: O=C(C1CC1)N1CCN(CCCCOc2ccc(N3C(=O)S/C(=C\c4ccc(Oc5ccc(Cl)cc5)cc4)C3=O)cc2)CC1

inhibition [1]: 92.8%
IC50 [9]: 1100 nM
IC50 [10]: 240 nM
IC50 [4]: 400 nM
IC50 (RAW264.7 [7]): > 6000 nM
IC50 (RAW264.7 [8]): 1670 nM
inhibition [11]: Active
IC50 [12]: 299 nM
IC50 [13]: 340 nM
Compound: O=C1S/C(=C\c2ccc(Oc3ccc(F)cc3)cc2)C(=O)N1c1ccc(OCCCCCN2CCN(CC3CC3)CC2)cc1
IC80 at 24 h [6]: > 6000 nM
Activity (RAW264.7 [7]): Dose-dependent effect

inhibition [1]: 21.7%
Compound: O=C(C1CC1)N1CCN(CCCCOc2ccc(N3C(=O)S/C(=C\c4ccc(Oc5ccc([N+](=O)[O-])cc5)cc4)C3=O)cc2)CC1

Reference: ChEMBL document CHEMBL4270615, “Design, synthesis and biological evaluation of novel thiazolidinedione derivatives as irreversible allosteric IKK-β modulators” (Eur J Med Chem, 2018)
